Assay results from ChEMBL document CHEMBL3739303, “Targeting the Src Homology 2 (SH2) Domain of Signal Transducer and Activator of Transcription 6 (STAT6) with Cell-Permeable, Phosphatase-Stable Phosphopeptide Mimics Potently Inhibits Tyr641 Phosphorylation and Transcriptional Activity” (J Med Chem, 2015).
Active and inactive are the calls of the source. The rule behind the calls is not given here.

Legend:
[1] = target: Signal transducer and activator of transcription 3 (Mus musculus) (UniProt P42227); experiment: Inhibition of IL6-induced STAT3 phosphorylation at S727 in CD4+ T lymphocytes isolated from C57BL/6J mouse preincubated for 2 hrs followed by activation with plate-bound anti-CD3/anti-CD28 for 15 mins by Western blot analysis
[2] = Cytotoxicity against human BEAS2B cells assessed as cell viability after 72 hrs by MTS assay; type: cell-based; settings: beas-2b
Outline: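 Beas-2B seeded at 2000 cells/well; 10 mM DMSO stocks serially diluted in DMSO and equal amounts added to cultures; 72 h at 37 °C; medium replaced by 1:5 MTS/PBS, 1 h further incubation; viable cells read as optical density at 490 nm.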

[3] = target: T1, Signal transducer and transcription activator 6 (Mus musculus) (UniProt P52633); experiment: Inhibition of IL4-induced STAT6 phosphorylation at Y641 in CD4+ T lymphocytes isolated from C57BL/6J mouse preincubated for 2 hrs followed by activation with plate-bound anti-CD3/anti-CD28 and IL4 for 15 mins by Western blot analysis; type: cell-based
T1 sequence (whole entry): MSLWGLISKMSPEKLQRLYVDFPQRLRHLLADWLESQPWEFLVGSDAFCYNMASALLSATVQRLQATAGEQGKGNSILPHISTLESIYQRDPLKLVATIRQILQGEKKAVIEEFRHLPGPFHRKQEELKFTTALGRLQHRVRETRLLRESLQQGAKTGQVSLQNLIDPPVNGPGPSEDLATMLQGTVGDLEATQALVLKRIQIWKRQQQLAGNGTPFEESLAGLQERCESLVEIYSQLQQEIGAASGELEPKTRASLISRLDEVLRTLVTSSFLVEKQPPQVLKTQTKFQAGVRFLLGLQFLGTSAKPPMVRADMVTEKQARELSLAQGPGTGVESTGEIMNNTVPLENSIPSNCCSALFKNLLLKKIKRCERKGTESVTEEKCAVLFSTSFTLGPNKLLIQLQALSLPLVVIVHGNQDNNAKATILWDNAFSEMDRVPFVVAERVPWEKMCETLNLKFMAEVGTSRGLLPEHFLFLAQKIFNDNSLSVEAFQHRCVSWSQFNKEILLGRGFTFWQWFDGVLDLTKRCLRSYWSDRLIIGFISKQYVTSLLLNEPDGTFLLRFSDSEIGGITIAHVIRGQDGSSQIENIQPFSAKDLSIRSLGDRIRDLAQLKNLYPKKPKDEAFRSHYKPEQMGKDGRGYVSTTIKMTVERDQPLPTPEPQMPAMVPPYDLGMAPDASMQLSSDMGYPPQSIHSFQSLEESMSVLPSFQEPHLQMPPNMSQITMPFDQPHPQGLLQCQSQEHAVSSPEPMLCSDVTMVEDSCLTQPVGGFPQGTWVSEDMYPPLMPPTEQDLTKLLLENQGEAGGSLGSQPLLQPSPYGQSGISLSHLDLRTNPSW
Outline: (§1)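 CD4+ T cells from C57BL/6J mice, sorted by AutoMACS; activated 15 min with plate-bound anti-CD3 and/or anti-CD28 with IL-2, IL-6 or IL-4; lysed with protease inhibitors plus 10 mM NaF and 1 mM Na3VO4; Bradford-normalised immunoblots for pSTAT1 (Tyr701), pSTAT5 (Tyr694), pSTAT6 (Tyr641) and total STATs.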

Mus musculus = species: Mus musculus; experiment: Inhibition of IL2-induced STAT5 phosphorylation at Y694 in CD4+ T lymphocytes isolated from C57BL/6J mouse at 0.5 to 5 uM preincubated for 2 hrs followed by activation with plate-bound anti-CD3/anti-CD28 and IL2 for 15 mins by Western blot analysis; type: cell-based
Outline: as §1

[4] = target: T2, Signal transducer and activator of transcription 6 (Homo sapiens) (UniProt P42226); experiment: Inhibition of IL4-induced STAT6 phosphorylation at tyrosine 641 in human Beas-2B cells at 0.05 to 5 uM incubated for 2 hrs followed by stimulation with IL4 for 1 hr by Western blot assay; type: cell-based
T2 sequence (whole entry): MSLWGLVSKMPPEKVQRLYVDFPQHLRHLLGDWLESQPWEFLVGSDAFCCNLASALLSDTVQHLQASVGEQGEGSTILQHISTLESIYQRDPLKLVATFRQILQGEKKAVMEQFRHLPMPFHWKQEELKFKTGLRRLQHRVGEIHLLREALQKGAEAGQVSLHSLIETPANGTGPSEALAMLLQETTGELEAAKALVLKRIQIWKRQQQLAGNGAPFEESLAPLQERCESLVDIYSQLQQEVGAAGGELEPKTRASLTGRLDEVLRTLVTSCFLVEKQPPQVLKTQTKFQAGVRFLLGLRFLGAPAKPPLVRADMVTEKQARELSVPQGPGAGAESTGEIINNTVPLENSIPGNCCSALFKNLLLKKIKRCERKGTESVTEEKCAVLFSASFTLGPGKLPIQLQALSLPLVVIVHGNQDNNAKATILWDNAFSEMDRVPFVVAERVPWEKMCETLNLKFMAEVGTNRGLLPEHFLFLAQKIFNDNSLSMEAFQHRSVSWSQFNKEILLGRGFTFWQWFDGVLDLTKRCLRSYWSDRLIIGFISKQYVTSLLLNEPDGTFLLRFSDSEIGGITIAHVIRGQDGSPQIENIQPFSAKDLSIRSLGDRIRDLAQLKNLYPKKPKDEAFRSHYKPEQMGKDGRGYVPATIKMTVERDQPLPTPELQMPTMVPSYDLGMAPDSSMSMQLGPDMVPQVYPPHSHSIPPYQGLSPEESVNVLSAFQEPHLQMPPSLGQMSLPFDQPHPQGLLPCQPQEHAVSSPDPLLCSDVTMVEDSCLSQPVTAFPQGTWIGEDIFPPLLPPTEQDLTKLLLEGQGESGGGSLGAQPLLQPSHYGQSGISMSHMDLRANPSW
Outline: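 Beas-2B seeded at 3.0 × 10^5 cells/well the day before; prodrugs from DMSO stocks added to final concentrations for 2 h, then IL-4 (2 ng/mL) for 1 h. PBS-washed cells lysed with PMSF, protein by modified Lowry; blots blocked in 3% BSA/TBST, probed for pSTAT6 (Tyr641), stripped and reprobed for total STAT6; ECL on X-ray film.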

[5] = target: RAC-alpha serine/threonine-protein kinase (Homo sapiens) (UniProt P31749); experiment: Inhibition of EGF-induced AKT phosphorylation at S473 in human MDA-MB-468 cells at 100 nM incubated for 2 hrs followed by stimulation with EGF for 1 hr by Western blot assay; type: cell-based
[6] = target: T3, Signal transducer and activator of transcription 1 (Mus musculus) (UniProt P42225); experiment: Inhibition of IL6-induced STAT1 phosphorylation at Y701 in CD4+ T lymphocytes isolated from C57BL/6J mouse preincubated for 2 hrs followed by activation with plate-bound anti-CD3/anti-CD28 and IL6 for 15 mins by Western blot analysis; type: cell-based
T3 sequence (whole entry): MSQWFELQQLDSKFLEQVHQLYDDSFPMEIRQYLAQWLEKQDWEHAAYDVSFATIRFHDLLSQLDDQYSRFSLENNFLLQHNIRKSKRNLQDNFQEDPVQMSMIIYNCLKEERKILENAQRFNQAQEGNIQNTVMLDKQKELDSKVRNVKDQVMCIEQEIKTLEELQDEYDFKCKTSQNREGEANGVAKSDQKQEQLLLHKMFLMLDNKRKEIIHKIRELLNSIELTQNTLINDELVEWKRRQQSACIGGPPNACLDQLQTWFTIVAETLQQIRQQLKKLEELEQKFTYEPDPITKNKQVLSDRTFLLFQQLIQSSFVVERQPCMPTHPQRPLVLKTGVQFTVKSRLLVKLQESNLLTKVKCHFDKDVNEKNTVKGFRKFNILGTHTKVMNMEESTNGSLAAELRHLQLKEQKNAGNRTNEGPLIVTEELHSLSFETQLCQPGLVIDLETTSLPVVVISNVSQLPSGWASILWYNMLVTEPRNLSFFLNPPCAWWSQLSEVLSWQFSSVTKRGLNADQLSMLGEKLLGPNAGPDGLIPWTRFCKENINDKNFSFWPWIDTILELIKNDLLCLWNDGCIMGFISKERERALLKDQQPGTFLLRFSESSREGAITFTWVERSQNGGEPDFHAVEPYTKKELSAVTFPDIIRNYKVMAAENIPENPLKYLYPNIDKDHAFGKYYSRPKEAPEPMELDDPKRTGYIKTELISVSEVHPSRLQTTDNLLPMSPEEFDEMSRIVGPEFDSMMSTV
Outline: as §1

Signal transducer and activator of transcription 3 (Mus musculus), sequence (P42227 whole entry): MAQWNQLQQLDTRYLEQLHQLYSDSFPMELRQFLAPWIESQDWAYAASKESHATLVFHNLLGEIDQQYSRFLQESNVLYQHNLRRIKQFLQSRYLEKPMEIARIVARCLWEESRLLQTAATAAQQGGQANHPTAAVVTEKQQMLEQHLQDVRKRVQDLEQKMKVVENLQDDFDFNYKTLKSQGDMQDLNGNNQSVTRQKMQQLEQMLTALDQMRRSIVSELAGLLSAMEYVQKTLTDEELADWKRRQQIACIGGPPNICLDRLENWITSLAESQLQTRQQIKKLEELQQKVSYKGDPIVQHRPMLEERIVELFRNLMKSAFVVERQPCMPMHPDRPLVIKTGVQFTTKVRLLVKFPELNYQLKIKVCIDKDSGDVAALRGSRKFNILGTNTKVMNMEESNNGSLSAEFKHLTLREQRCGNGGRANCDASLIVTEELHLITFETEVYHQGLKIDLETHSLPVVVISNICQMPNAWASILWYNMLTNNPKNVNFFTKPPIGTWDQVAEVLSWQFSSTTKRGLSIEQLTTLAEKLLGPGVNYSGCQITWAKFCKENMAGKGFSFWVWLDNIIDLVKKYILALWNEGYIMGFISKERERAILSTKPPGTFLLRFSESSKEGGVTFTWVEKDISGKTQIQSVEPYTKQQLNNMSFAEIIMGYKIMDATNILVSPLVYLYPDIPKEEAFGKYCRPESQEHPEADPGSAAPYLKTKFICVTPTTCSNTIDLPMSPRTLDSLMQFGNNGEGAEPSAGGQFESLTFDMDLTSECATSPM
RAC-alpha serine/threonine-protein kinase (Homo sapiens), sequence (P31749 whole entry): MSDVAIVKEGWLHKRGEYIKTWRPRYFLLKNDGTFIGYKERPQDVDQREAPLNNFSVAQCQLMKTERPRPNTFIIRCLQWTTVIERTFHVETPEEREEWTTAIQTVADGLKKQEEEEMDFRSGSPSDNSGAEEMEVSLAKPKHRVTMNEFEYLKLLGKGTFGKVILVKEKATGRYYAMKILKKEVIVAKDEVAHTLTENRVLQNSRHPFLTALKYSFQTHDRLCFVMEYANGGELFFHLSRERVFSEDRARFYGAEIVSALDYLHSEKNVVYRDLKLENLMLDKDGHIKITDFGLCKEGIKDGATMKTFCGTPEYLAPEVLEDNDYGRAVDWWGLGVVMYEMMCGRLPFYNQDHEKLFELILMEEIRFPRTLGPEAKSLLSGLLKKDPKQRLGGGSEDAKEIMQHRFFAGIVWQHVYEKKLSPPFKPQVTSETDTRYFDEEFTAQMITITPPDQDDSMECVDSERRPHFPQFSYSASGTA

inhibition [1]: inactive
inhibition [3]: Active
inhibition [4]: Active
inhibition [5]: Active
inhibition [6]: inactive
SMILES: CC(C)(C)C(=O)OCOP(=O)(OCOC(=O)C(C)(C)C)C(F)(F)c1ccc(/C=C/C(=O)N[C@H](C(=O)N2CCC[C@H]2C(=O)Nc2ccccc2)C(C)(C)C)cc1
Activity [2]: Toxic
inhibition (Mus musculus): inactive
